Laboratory results: ChEMBL document CHEMBL4350969, “Falcipain Inhibitors Based on the Natural Product Gallinamide A Are Potent in Vitro and in Vivo Antimalarials” (J Med Chem, 2019)
pIC50: −log10 of the molar value. Activity calls are given as the source filed them. No cut-off for these calls is given here.

What was measured:
[1] = molecular target: T1, Falcipain 2 (Plasmodium falciparum, UniProt Q9N6S8); experiment: Inhibition of Plasmodium falciparum N-terminal His6-tagged falcipain-2 (35 residues) expressed in Escherichia coli M15 pREP4 using Z-Lue-Arg-AMC as substrate measured after 30 mins by spectrofluorometric method
T1 sequence (Q9N6S8 whole entry): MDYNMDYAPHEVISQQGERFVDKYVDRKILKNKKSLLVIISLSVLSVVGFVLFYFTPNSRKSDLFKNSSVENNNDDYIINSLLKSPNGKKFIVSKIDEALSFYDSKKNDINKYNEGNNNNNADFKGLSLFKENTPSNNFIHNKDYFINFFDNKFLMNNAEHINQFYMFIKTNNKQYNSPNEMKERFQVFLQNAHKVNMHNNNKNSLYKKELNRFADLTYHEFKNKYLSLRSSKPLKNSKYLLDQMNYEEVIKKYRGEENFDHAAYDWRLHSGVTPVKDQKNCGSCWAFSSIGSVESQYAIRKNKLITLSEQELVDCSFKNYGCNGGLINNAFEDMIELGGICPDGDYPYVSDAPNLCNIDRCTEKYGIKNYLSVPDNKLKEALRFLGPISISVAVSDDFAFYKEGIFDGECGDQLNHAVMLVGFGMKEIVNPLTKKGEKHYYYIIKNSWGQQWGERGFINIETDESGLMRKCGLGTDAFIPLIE
Summary of the method: (§1)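 Recombinant heterologously expressed FP2 or FP3; inhibition measured by continuous kinetic cleavage of fluorogenic substrate Z-Leu-Arg-AMC.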

[2] = molecular target: T2, Cysteine protease falcipain-3 (Plasmodium falciparum, UniProt Q9NAW4); experiment: Inhibition of Plasmodium falciparum N-terminal His-tagged falcipain-3 (33 residues) expressed in Escherichia coli M15 pREP4 using Z-Leu-Arg-AMC as substrate measured after 30 mins by spectrofluorometric method; summary of the method: as §1
T2 sequence (Q9NAW4 whole entry): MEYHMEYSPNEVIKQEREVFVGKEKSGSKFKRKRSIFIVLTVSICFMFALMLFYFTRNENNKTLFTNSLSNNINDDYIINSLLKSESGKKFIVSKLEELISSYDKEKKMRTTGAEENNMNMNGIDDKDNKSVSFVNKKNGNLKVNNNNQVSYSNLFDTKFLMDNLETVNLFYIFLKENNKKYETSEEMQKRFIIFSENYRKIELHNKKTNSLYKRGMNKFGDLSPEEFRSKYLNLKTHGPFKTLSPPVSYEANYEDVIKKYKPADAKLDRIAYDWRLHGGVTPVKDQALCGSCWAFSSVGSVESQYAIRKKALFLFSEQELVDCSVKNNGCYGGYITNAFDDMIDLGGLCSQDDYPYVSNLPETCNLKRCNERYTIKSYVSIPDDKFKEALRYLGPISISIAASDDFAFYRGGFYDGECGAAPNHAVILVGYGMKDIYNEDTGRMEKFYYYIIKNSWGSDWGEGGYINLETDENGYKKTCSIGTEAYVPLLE

[3] = tested on: Plasmodium falciparum; experiment: Antimalarial activity against synchronized ring stage CQ-sensitive Plasmodium falciparum 3D7 infected in human erythrocytes incubated for 24 hrs followed by compound washout and subsequent compound addition and measured after 48 hrs by YOYO-1 probe-based flow cytometry; assay type: functional, organism-based
[4] = tested on: Plasmodium falciparum; experiment: Antimalarial activity against synchronized ring stage CQ-resistant Plasmodium falciparum W2 infected in human erythrocytes incubated for 24 hrs followed by compound washout and subsequent compound addition and measured after 48 hrs by YOYO-1 probe-based flow cytometry; assay type: functional, organism-based
[5] = tested on: Plasmodium berghei; experiment: Antimalarial activity against Plasmodium berghei ANKA infected in specific pathogen-free C57BL/6 mouse assessed as reduction in parasitemia at 50 mg/kg, ip administered once daily for 4 days measured up to 35 days post-infection by rapid staining-based microscopic analysis; assay type: functional, organism-based
Summary of the method: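 Established-infection model: female C57BL/6 mice inoculated i.p. with 10^6 PbA-parasitized red cells; compound in DMSO diluted in saline given i.p. at 50 mg/kg on days 4, 5, 6 and 7 post-infection, chloroquine 50 mg/kg as comparator, vehicle controls; 7 mice per group. Tail-vein smears, % parasitemia by microscopy, mean ± SEM; survival recorded.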

[6] = tested on: Plasmodium berghei; experiment: Antimalarial activity against Plasmodium berghei ANKA infected in specific pathogen-free C57BL/6 mouse assessed as reduction in disease severity at 100 mg/kg, po administered once daily for 4 days measured up to 35 days post-infection by rapid staining-based microscopic analysis; assay type: functional, organism-based
Summary of the method: (§2)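 Female C57BL/6 mice, 8–9 weeks old, inoculated i.p. with 10^6 P. berghei ANKA-parasitized red cells. Compound dissolved in DMSO, diluted in 154 mM NaCl, given by oral gavage at 100 mg/kg on days 4, 5, 6 and 7 post-infection. Tail-vein thin smears stained with Rapid Stain, % parasitemia by microscopy; mice euthanized at signs of severe disease.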

[7] = tested on: Plasmodium berghei; experiment: Antimalarial activity against Plasmodium berghei ANKA infected in specific pathogen-free C57BL/6 mouse assessed as reduction in parasitemia at 100 mg/kg, po administered once daily for 4 days measured up to 35 days post-infection by rapid staining-based microscopic analysis; assay type: functional, organism-based; summary of the method: as §2
[8] = Half life in Swiss mouse plasma at 1 ug/ml by UPLC-MS analysis; assay type: ADME, cell-free
Summary of the method: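 Fresh whole blood from non-fasted male Swiss outbred mice; plasma separated by centrifugation. Compound spiked to 1 μg/mL final (0.2% DMSO, 0.4% acetonitrile), kept at 37 °C; aliquots taken over 4 h (n=3 per time point), snap-frozen, protein precipitated with acetonitrile, UPLC-MS (ESI+) against matrix calibration standards. Exponential decay fit gives k; half-life = ln(2)/k.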

[9] = Half life in Swiss mouse blood at 1 ug/ml by UPLC-MS analysis; assay type: ADME, tissue-based; conditions: whole blood
[10] = tested on: HEK293; experiment: Cytotoxicity against HEK293 cells assessed as reduction in cell viability at 25 uM measured after 18 hrs by alamar blue assay; assay type: cell-based; conditions: human, hek293, 18 h
[11] = Drug metabolism in mouse liver microsomes assessed as N,N-bis-demethylation at 10 uM measured after 60 mins in presence of NADPH-generating system by UPLC-MS analysis; assay type: ADME, Microsome; conditions: 1 h
[12] = Drug metabolism in human liver microsomes assessed as N,N-bis-demethylation at 10 uM measured after 60 mins in presence of NADPH-generating system by UPLC-MS analysis; assay type: ADME, Microsome; conditions: 1 h

Row | SMILES | pIC50 [1] | pIC50 [2] | pIC50 [3] | pIC50 [4] | Activity [5] | Activity [6] | Activity [7] | half-life at 1 ug/ml [8] | half-life at 1 ug/ml [9] | Activity [10] | Drug metabolism [11] | Drug metabolism [12]
1 | COC1=CC(=O)N(C(=O)/C=C/C(C)(C)NC(=O)[C@H](CC(C)C)NC(=O)[C@H](CC(C)C)NC(=O)[C@H](C(C)C)N(C)C)[C@H]1Cc1c[nH]c2ccccc12 | < 4.30 | < 4.30 | 5.16 | 5.99 | – | – | – | – | – | – | – | –
2 | COC1=CC(=O)N(C(=O)/C=C/[C@H](C)NC(=O)[C@H](CC(C)C)NC(=O)[C@H](CC2CCCCC2)NC(=O)[C@H](C(C)C)N(C)C)[C@H]1Cc1c[nH]c2ccccc12 | 7.23 | 6.88 | 7.85 | 7.96 | – | – | – | – | – | – | – | –
3 | CCN(CC)CCCC(C)Nc1ccnc2cc(Cl)ccc12 (stereo unspecified) | – | – | – | – | Active | Active | Active | – | – | – | – | –
4 | COC1=CC(=O)N(C(=O)/C=C/[C@H](C)NC(=O)C(C)(C)NC(=O)[C@H](CC(C)C)NC(=O)[C@H](C(C)C)N(C)C)[C@H]1Cc1c[nH]c2ccccc12 | < 4.30 | < 4.30 | < 5.00 | 5.43 | – | – | – | – | – | – | – | –
5 | COC1=CC(=O)N(C(=O)/C=C/[C@H](C)NC(=O)[C@H](CC2CCCCC2)NC(=O)[C@H](CC2CCCCC2)NC(=O)C2CCN(C)CC2)[C@H]1Cc1c[nH]c2ccccc12 | 6.34 | 6.26 | 6.79 | 7.26 | – | – | – | – | – | – | – | –
6 | COC1=CC(=O)N(C(=O)/C=C/[C@H](C)NC(=O)[C@H](CC(C)C)NC(=O)[C@H](CC(C)C)NC(=O)[C@H](C(C)C)N(C)C)[C@H]1Cc1c[nH]c2ccccc12.O=C(O)C(F)(F)F | – | – | – | – | – | – | – | < 0.0333 h | < 0.0333 h | Non-Toxic | – | –
7 | COC1=CC(=O)N(C(=O)/C=C/[C@H](C)NC(=O)[C@H](CCc2ccccc2)NC(=O)[C@H](CC2CCCCC2)NC(=O)[C@H](C(C)C)N(C)C)[C@H]1Cc1c[nH]c2ccccc12 | 5.45 | 5.06 | 5.90 | 6.32 | – | – | – | – | – | – | – | –
8 | COC1=CC(=O)N(C(=O)/C=C/[C@H](CC2CCCCC2)NC(=O)[C@H](CC(C)C)NC(=O)[C@H](CC(C)C)NC(=O)[C@H](C(C)C)N(C)C)[C@H]1Cc1c[nH]c2ccccc12 | 6.57 | 5.59 | 7.12 | 7.27 | – | – | – | – | – | – | – | –
9 | COC1=CC(=O)N(C(=O)/C=C/[C@H](C)NC(=O)[C@H](CC(C)C)NC(=O)[C@H](CCc2ccccc2)NC(=O)[C@H](C(C)C)N(C)C)[C@H]1Cc1c[nH]c2ccccc12.O=C(O)C(F)(F)F | 7.24 | 6.64 | 8.30 | 8.15 | – | – | – | 9.28 h | 1.83 h | Non-Toxic | Metabolite_Detected | Metabolite_Detected
10 | COC1=CC(=O)N(C(=O)/C=C/[C@H](C)NC(=O)[C@H](CC(C)C)NC(=O)[C@H](Cc2ccccc2)NC(=O)[C@H](C(C)C)N(C)C)[C@H]1Cc1c[nH]c2ccccc12 | 7.22 | 6.07 | 7.62 | 8.00 | – | – | – | – | – | – | – | –
11 | C[C@@H]1CC[C@H]2[C@@H](C)C(=O)O[C@@H]3O[C@@]4(C)CC[C@@H]1[C@]32OO4 [ARTEMISININ] | – | – | 7.49 | 7.68 | – | – | – | – | – | – | – | –
12 | COC1=CC(=O)N(C(=O)/C=C/[C@H](C)NC(=O)[C@H](CC2CCCCC2)NC(=O)[C@H](CC(C)C)NC(=O)C2CCN(C)CC2)[C@H]1Cc1c[nH]c2ccccc12 | 6.81 | 6.32 | 6.69 | 7.23 | – | – | – | – | – | – | – | –
13 | COC1=CC(=O)N(C(=O)/C=C/[C@H](C)NC(=O)[C@H](CC2CCCCC2)NC(=O)[C@H](CC(C)C)NC(=O)[C@H](C(C)C)N(C)C)[C@H]1Cc1c[nH]c2ccccc12 | 6.63 | 6.39 | 7.14 | 7.43 | – | – | – | – | – | – | – | –
14 | CC(C)C[C@H](NC(=O)[C@@H]1O[C@H]1C(=O)O)C(=O)NCCCCN=C(N)N | 7.17 | 6.87 | – | – | – | – | – | – | – | – | – | –
15 | COC1=CC(=O)N(C(=O)/C=C/[C@@H](NC(=O)[C@H](CC(C)C)NC(=O)[C@H](CC(C)C)NC(=O)[C@H](C(C)C)N(C)C)C2CCCCC2)[C@H]1Cc1c[nH]c2ccccc12.O=C(O)C(F)(F)F | 7.08 | 6.32 | 8.05 | 8.00 | – | – | – | > 10 h | > 10 h | Non-Toxic | Metabolite_Detected | Metabolite_Detected
16 | COC1=CC(=O)N(C(=O)/C=C/[C@H](C)NC(=O)[C@H](CCc2ccccc2)NC(=O)[C@H](CC(C)C)NC(=O)[C@H](C(C)C)N(C)C)[C@H]1Cc1c[nH]c2ccccc12 | 5.51 | 4.99 | 5.59 | 6.16 | – | – | – | – | – | – | – | –
17 | COC1=CC(=O)N(C(=O)/C=C/[C@@H](NC(=O)[C@H](CC(C)C)NC(=O)[C@H](CC2CCCCC2)NC(=O)[C@H](C(C)C)N(C)C)C2CCCCC2)[C@H]1Cc1c[nH]c2ccccc12 | 6.77 | 6.31 | 7.08 | 7.02 | – | – | – | – | – | – | – | –
18 | COC1=CC(=O)N(C(=O)/C=C/[C@H](C)NC(=O)[C@H](CC2CCCCC2)NC(=O)[C@H](CC2CCCCC2)NC(=O)[C@H](C(C)C)N(C)C)[C@H]1Cc1c[nH]c2ccccc12 | 6.33 | 6.34 | 6.64 | 6.92 | – | – | – | – | – | – | – | –
